This note sets out measurements from ChEMBL document CHEMBL5696442, “Discovery of type II inhibitors of TGFβ-activated kinase 1 (TAK1) and mitogen-activated protein kinase kinase kinase kinase 2 (MAP4K2)” (J Med Chem, 2015).

For assay [1], the target named is Serine/threonine-protein kinase PAK 3 (Homo sapiens) (UniProt O75914). Briefly: Inhibition of PAK3 (unknown origin) at 1 uM by Ambit Kinomescan binding assay relative to control; values are per cent of control.
Assay [2] addresses Cyclin-dependent kinase 11B (Homo sapiens) (UniProt P21127). As to the kind of experiment: Inhibition of CDC2L1 (unknown origin) at 1 uM by Ambit Kinomescan binding assay relative to control.
Assay [3] deals with Non-receptor tyrosine-protein kinase TYK2 (Homo sapiens) (UniProt P29597). Briefly: Inhibition of TYK2 JH2 pseudokinase domain (unknown origin) at 1 uM by Ambit Kinomescan binding assay relative to control.
Assay [4] deals with Microtubule-associated serine/threonine-protein kinase 4 (Homo sapiens) (UniProt O15021). As to the kind of experiment: Inhibition of MAST4 Lys2 labeling site in human A-375 cells at 5 uM by KiNativ Profiling analysis relative to control. The assay is classed as cell-based. The method in brief:
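Live A375 melanoma cells were treated with compound at 5 or 0.5 μM, then lysed. Lysates were labeled with a lysine-reactive ATP or ADP-biotin probe. Read-out was the compound's protection of kinase labeling sites from probe labeling (KiNativ).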

Assay [5] has as its target Serine/threonine-protein kinase 17B (Homo sapiens) (UniProt O94768). As to the kind of experiment: Inhibition of DRAK2 (unknown origin) at 1 uM by Ambit Kinomescan binding assay relative to control; values are per cent of control.
The target of assay [6] is STE20/SPS1-related proline-alanine-rich protein kinase (Homo sapiens) (UniProt Q9UEW8). As to the kind of experiment: Inhibition of STK39 (unknown origin) at 1 uM by Ambit Kinomescan binding assay relative to control.
Assay [7] addresses Glycogen synthase kinase-3 beta (Homo sapiens) (UniProt P49841). Briefly: Inhibition of GSK3B K2 labeling site in human Huh-7 cells at 1 uM by KiNativ Profiling analysis relative to control. The assay is classed as cell-based.
Assay [8] addresses Serine/threonine-protein kinase 35 (Homo sapiens) (UniProt Q8TDR2). As to the kind of experiment: Inhibition of STK35 (unknown origin) at 10 uM by Ambit Kinomescan binding assay relative to control; values are per cent of control.
Assay [9] addresses Ephrin type-A receptor 1 (Homo sapiens) (UniProt P21709). As to the kind of experiment: Inhibition of EPHA1 (unknown origin) at 10 uM by Ambit Kinomescan binding assay.
The target in assay [10] is DNA-PK/Ku70/Ku85 (Homo sapiens) (UniProt P78527+P12956+P13010). Briefly: Inhibition of DNAPK ATP labeling site harbouring KGGSWIQEINVAEKNWYPR in human A-375 cells at 0.5 uM by KiNativ Profiling analysis relative to control. In kind it is cell-based.
Assay [11] addresses T1, Eukaryotic translation initiation factor 2-alpha kinase 3 (Homo sapiens) (UniProt Q9NZJ5).
T1 sequence (whole entry): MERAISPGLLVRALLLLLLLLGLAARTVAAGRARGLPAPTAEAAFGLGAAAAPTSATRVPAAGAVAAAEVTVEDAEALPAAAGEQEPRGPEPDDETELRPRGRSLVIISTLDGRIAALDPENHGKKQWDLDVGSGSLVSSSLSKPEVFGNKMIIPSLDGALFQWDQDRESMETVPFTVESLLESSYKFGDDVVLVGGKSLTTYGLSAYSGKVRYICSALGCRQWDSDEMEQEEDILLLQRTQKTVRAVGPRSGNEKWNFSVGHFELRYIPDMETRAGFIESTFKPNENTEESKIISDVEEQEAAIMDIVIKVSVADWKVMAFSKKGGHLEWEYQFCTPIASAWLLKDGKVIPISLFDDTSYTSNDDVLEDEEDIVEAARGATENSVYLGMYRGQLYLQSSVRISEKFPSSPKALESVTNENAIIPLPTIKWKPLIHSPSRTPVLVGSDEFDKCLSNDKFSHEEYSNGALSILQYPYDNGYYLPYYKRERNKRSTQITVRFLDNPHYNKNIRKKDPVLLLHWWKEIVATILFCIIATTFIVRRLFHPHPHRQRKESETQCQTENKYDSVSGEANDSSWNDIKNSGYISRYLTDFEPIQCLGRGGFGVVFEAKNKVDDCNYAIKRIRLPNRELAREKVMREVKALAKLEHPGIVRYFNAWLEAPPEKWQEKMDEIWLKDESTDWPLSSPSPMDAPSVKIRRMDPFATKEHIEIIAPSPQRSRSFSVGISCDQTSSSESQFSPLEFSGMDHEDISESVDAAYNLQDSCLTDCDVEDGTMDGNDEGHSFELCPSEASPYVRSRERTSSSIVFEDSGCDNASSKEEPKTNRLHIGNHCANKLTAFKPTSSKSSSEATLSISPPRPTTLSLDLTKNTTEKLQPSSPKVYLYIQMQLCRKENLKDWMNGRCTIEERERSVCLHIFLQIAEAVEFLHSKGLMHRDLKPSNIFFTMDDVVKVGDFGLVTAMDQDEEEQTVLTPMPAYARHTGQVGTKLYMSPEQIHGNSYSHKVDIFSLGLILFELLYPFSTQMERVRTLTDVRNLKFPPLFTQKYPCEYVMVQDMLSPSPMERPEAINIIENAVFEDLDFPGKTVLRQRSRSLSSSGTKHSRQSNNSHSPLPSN
Briefly: Inhibition of PEK Lys2 labeling site in human Huh-7 cell lysate at 1 uM by KiNativ Profiling analysis relative to control. The assay is classed as subcellular.

The target in assay [12] is Ribosomal protein S6 kinase alpha-5 (Homo sapiens) (UniProt O75582). Briefly: Inhibition of MSK1 domain1 ATP labeling site in human Huh-7 cell lysate at 1 uM by KiNativ Profiling analysis relative to control. The assay is classed as subcellular.
Assay [13] addresses T2, EKC/KEOPS complex subunit TP53RK (Homo sapiens) (UniProt Q96S44).
T2 sequence (whole entry): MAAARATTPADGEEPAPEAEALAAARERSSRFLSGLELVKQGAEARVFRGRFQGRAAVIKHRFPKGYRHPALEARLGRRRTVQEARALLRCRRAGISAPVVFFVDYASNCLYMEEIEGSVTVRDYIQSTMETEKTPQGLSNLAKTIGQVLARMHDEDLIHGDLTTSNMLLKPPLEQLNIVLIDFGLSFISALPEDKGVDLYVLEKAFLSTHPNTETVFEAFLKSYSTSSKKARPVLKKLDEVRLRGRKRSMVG
Briefly: Inhibition of PRPK ATP labeling site in human Huh-7 cell lysate at 1 uM by KiNativ Profiling analysis relative to control. In kind it is subcellular.

Assay [14] has as its target Calcium/calmodulin-dependent protein kinase type II subunit alpha (Homo sapiens) (UniProt Q9UQM7). As to the kind of experiment: Inhibition of CaMK2a Lys2 labeling site in human Huh-7 cell lysate at 1 uM by KiNativ Profiling analysis relative to control. The assay is classed as subcellular.
Assay [15] concerns the target Serine/threonine-protein kinase PLK1 (Homo sapiens) (UniProt P53350). As to the kind of experiment: Inhibition of PLK1 Lys1 labeling site harbouring EVFAGKIVPK in human Huh-7 cell lysate at 1 uM by KiNativ Profiling analysis relative to control. The assay is classed as subcellular.
Assay [16] in a line: Inhibition of KHS1 Lys2 labeling site harbouring DIKGANILLTDHGDVKLADFGVAAK in human Huh-7 cell lysate at 1 uM by KiNativ Profiling analysis relative to control. The following applies: condition cancer.

Structures are written as SMILES. Activity calls are given as the source filed them. The calls are words filed in the database; no cut-off is given here.

Serine/threonine-protein kinase PLK1 (Homo sapiens), sequence (P53350 whole entry): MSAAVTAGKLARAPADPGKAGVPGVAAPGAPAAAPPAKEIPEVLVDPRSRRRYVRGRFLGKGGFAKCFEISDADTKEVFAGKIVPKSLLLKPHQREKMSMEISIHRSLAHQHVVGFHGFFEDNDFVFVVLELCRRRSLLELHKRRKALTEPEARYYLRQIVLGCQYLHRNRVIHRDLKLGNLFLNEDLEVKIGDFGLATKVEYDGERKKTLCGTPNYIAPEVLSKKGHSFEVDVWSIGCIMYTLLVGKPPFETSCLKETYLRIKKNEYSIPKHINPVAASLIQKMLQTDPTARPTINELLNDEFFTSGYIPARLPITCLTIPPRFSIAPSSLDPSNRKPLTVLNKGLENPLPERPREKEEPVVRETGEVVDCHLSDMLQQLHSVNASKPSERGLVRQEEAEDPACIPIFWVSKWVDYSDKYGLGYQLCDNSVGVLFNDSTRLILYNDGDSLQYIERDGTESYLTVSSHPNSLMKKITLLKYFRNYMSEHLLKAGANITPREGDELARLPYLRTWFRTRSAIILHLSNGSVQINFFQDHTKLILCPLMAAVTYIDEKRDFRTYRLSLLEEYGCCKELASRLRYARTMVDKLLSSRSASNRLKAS
Serine/threonine-protein kinase 17B (Homo sapiens), sequence (O94768 whole entry): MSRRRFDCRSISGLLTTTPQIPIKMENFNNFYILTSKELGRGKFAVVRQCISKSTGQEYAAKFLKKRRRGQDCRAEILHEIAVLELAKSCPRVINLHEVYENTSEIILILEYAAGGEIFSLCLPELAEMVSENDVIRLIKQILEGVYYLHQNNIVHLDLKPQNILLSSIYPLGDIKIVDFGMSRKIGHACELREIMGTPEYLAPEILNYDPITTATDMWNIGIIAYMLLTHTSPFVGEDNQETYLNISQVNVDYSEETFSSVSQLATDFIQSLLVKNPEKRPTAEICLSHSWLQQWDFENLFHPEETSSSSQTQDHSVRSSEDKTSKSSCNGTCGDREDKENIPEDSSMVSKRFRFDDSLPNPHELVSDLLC
Non-receptor tyrosine-protein kinase TYK2 (Homo sapiens), sequence (P29597 whole entry, the tested form may be a part): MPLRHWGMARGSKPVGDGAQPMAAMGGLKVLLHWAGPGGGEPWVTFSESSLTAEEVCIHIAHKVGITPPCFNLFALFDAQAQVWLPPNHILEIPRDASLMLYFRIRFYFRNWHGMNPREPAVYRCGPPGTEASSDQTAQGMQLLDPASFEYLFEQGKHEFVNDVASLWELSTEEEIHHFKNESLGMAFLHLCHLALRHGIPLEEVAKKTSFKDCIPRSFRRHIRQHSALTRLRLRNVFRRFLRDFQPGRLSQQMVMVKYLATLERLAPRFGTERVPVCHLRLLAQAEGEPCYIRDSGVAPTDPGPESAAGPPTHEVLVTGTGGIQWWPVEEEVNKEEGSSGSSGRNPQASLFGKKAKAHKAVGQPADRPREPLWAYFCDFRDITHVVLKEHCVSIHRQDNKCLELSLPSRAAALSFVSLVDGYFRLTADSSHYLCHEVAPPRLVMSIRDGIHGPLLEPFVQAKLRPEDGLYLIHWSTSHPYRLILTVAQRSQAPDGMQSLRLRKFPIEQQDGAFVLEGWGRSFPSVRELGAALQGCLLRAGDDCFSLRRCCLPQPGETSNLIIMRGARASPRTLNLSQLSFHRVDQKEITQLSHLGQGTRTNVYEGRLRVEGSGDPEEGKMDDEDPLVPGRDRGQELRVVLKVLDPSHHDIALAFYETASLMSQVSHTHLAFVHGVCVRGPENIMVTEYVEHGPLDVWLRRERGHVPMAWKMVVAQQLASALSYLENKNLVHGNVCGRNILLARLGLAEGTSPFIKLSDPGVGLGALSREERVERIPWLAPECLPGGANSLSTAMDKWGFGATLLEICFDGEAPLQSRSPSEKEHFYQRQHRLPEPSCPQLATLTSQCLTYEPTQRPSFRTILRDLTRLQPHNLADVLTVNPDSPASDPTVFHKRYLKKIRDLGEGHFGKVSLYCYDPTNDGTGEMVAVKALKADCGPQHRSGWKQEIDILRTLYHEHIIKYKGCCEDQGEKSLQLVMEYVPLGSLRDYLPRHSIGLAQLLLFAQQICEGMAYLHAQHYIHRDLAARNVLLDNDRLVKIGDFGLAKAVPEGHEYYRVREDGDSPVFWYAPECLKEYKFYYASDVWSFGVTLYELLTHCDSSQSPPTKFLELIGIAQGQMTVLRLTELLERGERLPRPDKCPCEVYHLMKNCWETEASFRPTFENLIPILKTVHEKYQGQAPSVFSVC
Microtubule-associated serine/threonine-protein kinase 4 (Homo sapiens), sequence (O15021 whole entry): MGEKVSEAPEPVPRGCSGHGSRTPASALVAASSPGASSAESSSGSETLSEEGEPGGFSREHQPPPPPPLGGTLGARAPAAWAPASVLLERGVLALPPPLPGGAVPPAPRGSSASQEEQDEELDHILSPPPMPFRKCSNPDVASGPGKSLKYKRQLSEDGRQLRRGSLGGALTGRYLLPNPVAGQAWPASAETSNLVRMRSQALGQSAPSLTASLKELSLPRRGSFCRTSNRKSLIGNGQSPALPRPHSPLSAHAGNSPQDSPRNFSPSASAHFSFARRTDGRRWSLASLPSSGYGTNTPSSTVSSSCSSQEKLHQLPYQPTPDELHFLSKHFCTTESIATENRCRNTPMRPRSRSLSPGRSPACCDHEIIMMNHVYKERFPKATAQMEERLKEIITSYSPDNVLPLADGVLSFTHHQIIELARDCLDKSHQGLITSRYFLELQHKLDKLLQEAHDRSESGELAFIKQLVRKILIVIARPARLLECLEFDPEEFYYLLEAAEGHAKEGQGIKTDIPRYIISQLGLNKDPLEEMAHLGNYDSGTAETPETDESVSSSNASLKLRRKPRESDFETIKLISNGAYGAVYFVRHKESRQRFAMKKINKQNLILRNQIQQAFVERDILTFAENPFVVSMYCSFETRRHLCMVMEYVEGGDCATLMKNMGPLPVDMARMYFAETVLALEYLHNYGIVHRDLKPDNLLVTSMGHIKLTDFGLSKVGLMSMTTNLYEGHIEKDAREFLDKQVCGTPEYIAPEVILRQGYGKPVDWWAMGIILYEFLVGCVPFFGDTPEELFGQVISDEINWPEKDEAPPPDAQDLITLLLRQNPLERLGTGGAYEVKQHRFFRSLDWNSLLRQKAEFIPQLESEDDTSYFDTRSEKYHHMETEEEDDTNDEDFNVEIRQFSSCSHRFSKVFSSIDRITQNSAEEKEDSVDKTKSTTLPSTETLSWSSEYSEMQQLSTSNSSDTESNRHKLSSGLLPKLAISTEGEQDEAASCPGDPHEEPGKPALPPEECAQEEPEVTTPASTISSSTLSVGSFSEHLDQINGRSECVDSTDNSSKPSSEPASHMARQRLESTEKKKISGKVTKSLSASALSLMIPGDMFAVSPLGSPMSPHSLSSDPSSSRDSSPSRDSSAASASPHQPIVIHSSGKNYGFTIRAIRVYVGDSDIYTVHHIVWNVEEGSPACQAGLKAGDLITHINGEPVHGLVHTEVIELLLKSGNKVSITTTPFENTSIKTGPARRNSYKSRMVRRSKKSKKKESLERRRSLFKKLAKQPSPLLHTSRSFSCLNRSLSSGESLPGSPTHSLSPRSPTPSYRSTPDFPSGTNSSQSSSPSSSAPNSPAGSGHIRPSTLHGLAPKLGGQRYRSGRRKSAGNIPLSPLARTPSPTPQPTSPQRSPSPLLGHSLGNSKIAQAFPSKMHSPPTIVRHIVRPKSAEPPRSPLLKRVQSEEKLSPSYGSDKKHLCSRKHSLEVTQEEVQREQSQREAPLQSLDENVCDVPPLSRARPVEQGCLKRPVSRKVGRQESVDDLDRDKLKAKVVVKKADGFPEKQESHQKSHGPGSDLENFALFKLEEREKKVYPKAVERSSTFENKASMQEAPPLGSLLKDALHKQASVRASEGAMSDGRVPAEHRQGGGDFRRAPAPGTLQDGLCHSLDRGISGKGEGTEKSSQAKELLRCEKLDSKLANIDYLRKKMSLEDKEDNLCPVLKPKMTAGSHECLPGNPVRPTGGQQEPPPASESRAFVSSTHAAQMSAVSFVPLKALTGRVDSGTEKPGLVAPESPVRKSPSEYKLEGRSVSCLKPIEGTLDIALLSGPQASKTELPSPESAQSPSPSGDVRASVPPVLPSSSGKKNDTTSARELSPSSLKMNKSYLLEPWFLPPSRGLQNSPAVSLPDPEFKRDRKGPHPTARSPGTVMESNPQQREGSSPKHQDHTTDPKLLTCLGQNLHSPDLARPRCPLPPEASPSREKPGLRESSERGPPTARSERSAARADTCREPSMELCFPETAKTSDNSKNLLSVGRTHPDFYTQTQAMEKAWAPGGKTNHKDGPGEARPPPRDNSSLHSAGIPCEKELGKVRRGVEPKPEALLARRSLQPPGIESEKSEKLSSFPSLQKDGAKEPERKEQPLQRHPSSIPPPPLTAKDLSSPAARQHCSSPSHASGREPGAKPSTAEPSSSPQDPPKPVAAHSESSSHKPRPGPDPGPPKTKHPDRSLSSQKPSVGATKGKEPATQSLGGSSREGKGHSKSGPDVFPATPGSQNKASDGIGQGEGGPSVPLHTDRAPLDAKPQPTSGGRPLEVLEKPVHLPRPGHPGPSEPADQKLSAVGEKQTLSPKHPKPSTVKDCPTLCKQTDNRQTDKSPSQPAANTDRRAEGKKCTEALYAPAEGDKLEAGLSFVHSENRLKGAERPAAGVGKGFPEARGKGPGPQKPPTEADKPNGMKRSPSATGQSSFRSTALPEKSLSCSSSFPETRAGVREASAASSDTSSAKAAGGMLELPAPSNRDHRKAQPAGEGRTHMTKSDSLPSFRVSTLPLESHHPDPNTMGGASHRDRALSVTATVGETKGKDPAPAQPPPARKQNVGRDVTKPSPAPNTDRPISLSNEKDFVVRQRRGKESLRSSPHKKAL

As to `CCN1CCN(Cc2ccc(NC(=O)c3ccc(C)c(/C=C/c4cnc5[nH]ccc5c4OC)c3)cc2C(F)(F)F)CC1`, the residual activity in [1] turned out to be 66%; in [5], 16%. Further, the inhibition was 61% in assay [2], 47% in [3], -8.4% in assay [4] and 70% in [6].

Regarding `CCN1CCN(Cc2ccc(NC(=O)c3ccc(C)c(Oc4ccnc5[nH]ccc45)c3)cc2C(F)(F)F)CC1`, the values for the inhibition in assay [7] and in assay [10] were 2.9% and 13.7%, respectively. For the same molecule, the residual activity in [8] was 3%. Also, the inhibition result in assay [9] was “inactive”.

For `CNc1cc(Oc2cc(C(=O)Nc3cc(N4CCN(C)CC4)cc(C(F)(F)F)c3)ccc2C)ncn1`, the inhibition in assay [11] was -6.7%; in [12] it was -8%; in assay [13], -6%; in assay [14], 0.7%; in assay [15] it was 1.8%. Also, the inhibition at 1 µM in assay [16] is 10.4%.
